Experimental data pooled from the literature.
Compare with care: the assays were run in different laboratories.
Target: Ephrin type-B receptor 2 (EPHB2, Homo sapiens, UniProt P29323)
Residues used in one study (P29323 19-1055): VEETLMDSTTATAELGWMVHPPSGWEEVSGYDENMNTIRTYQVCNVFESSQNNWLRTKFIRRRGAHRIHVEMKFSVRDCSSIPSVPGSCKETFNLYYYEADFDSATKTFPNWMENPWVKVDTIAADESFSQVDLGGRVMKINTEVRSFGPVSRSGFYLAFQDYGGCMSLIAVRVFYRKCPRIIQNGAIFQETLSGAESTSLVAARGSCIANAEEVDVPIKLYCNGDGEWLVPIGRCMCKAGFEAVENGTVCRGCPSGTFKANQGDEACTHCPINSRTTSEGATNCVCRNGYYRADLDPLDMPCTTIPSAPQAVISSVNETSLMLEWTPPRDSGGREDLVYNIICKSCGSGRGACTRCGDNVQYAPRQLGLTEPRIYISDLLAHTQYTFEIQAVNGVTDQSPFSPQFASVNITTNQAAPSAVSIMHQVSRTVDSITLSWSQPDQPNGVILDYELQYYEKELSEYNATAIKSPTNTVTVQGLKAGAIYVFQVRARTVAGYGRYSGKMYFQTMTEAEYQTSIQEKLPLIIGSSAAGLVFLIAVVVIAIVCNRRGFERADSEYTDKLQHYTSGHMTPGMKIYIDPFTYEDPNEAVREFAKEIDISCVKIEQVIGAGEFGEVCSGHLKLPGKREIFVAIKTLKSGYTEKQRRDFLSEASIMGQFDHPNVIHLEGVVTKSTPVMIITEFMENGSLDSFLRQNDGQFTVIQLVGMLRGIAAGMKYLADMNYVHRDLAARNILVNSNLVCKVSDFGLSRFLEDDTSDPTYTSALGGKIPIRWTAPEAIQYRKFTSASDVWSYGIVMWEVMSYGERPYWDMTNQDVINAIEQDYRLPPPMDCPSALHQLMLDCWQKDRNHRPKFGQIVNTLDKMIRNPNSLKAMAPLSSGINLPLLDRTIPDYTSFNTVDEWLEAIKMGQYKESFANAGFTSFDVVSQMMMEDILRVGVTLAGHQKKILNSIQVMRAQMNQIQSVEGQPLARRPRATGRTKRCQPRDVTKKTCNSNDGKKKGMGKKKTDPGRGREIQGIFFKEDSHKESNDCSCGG

The remaining signal of `COc1ccc(COc2ccc(Cc3cnc(N)nc3N)cc2OC)cc1` is reported as 87.4% (cell-free assay; 0.5 µM).
For `COc1cc2ncnc(Nc3ccc(Oc4ccccc4)c(C)c3C)c2cc1OC`, the inhibition was 6% (enzyme activity, inhibitor; 1 µM).
For `CNC(=O)Nc1ccc2c(c1)[C@@]1(CC2)OC(=O)N(CC(=O)N(Cc2ccc(F)cc2)[C@@H](C)C(F)(F)F)C1=O`, the remaining binding was 87% (cell-free assay, competition with immobilised ligand; 1 µM).
With `Cc1ccc(C(=O)Nc2ccc(CN3CCN(C)CC3)c(C(F)(F)F)c2)cc1C#Cc1cnc2cccnn12` the remaining signal was 49% (cell-free assay; 23.5 nM).
For `O=C(NS(=O)(=O)c1ccc(NCC2CCOCC2)c([N+](=O)[O-])c1)c1ccc(N2CCN(Cc3ccc(C(F)(F)F)cc3-c3ccc(Cl)cc3)CC2)cc1Oc1cnc2[nH]ccc2c1`, the remaining binding was 100% (cell-free assay, competition with immobilised ligand; 1 µM).
With `Cc1ccc(Nc2nccc(N(C)c3ccc4c(C)n(C)nc4c3)n2)cc1S(N)(=O)=O` the inhibition was 44% (enzyme activity, inhibitor; 10 µM).
`COc1cc(Cl)c(C(=O)N[C@@H](CN[C@H]2CC[C@@H](N)CC2)Cc2ccc(C#N)cc2)cc1-c1ccc(CN[C@H](C)c2ccc(C)cc2)o1` gave a remaining activity of 123% (enzyme activity, inhibitor; 1 µM).
With `FC(F)c1nc2ccccc2n1-c1nc(N2CCOCC2)nc(N2CCOCC2)n1` the remaining activity was 106% (enzyme activity, inhibitor; 10 µM).
For `Cc1ccc(NC(=O)c2ccc(CN3CCN(C)CC3)cc2)cc1Nc1nc(-c2cccnc2)cs1`, the remaining signal was 95.3% (cell-free assay; 0.5 µM).
`Cc1ccc(C(=O)NCc2ccsc2)cc1C#Cc1cn(C(C)C)c2ncnc(N)c12` has an activity vs control of 2% (enzyme activity, inhibitor; 1 µM).
`CC(=O)c1c(NS(C)(=O)=O)c2cc(-c3ccc(Cl)cc3)c(-c3ccc(Cl)cc3Cl)nc2n(C)c1=O` gave a remaining binding of 100% (cell-free assay, competition with immobilised ligand; 1 µM).
With `COc1cc2ncnc(Nc3ccc(F)c(Cl)c3)c2cc1OCCCN1CCOCC1` the remaining signal was 87.7% (cell-free assay; 0.5 µM).
`CCCCNc1ncc2c(-c3ccc(F)cc3)nn(C[C@H]3CC[C@H](N)CC3)c2n1` has an inhibition of 94.8% (target engagement in cells, inhibitor, chemoproteomics; 20 mM).
`Oc1cccc(-c2nc(N3CCOCC3)c3oc4ncccc4c3n2)c1` has a remaining activity of 105% (enzyme activity, inhibitor; 10 µM).
`CC(C)(O)c1cncc(-c2nc3ccc(F)cc3n2C2CC2)c1` has a remaining binding of 99% (cell-free assay, competition with immobilised ligand; 1 µM).
`Nc1ncnc2occ(-c3ccc(NC(=O)Nc4cc(C(F)(F)F)ccc4F)cc3)c12` gave a remaining signal of 0% (cell-free assay; 20 µM).
The inhibition of `CCN(CC)CCNC(=O)c1c(C)[nH]c(/C=C2\C(=O)Nc3ccc(F)cc32)c1C` is reported as 2% (enzyme activity, inhibitor; 0.3 µM).
With `COc1cc(Nc2cnc(C#N)c(O[C@H](C)CN(C)C)n2)ncc1-c1cnn(C)c1` the remaining activity was 110% (enzyme activity, inhibitor, radiometric; 1 µM).
For `C[C@H](c1ccnc(Nc2nc3ccc(-c4cc(N(C)C)ncn4)cc3[nH]2)c1)N1CCN(C(=O)CC(F)(F)F)CC1`, the remaining binding was 93% (cell-free assay, competition with immobilised ligand; 0.1 µM).
With `CN(C)c1ccc(C=C2C(=O)Nc3ccccc32)cc1` the remaining signal was 86.5% (cell-free assay; 0.5 µM).
`CN(C)C1CCN(CC#Cc2nn(C3CCCC3)c3nc(NCc4ccccc4)ncc23)C1` (stereo not drawn) has an inhibition of 3% (enzyme activity, inhibitor, FRET; 0.1 µM).
With `O=C(Nc1cnn(-c2csc(C(=O)NC3COC3)c2)c1)Nc1c(F)cccc1Cl` the remaining activity was 99.9% (enzyme activity, inhibitor; 5 µM).
`CC(C)CC(=O)N1CCc2nc(-c3ccc(Br)cc3)nc(N(C)Cc3ccccc3)c2C1` has a remaining binding of 80% (cell-free assay, competition with immobilised ligand; 0.1 µM).
`CNC(=O)c1cc2c(Oc3ccc(NC(=O)C4(C(=O)Nc5ccc(F)cc5)CC4)cc3)ccnc2cc1OC` gave an inhibition of 95% (enzyme activity, inhibitor, radiometric; 1 µM).
`FC(F)(F)c1ccc2c(c1)nc(-c1cccnc1)n2C1CC1` has a remaining binding of 83% (cell-free assay, competition with immobilised ligand; 1 µM).
`Cc1cc(NC(=O)c2cccc3cc(-c4cccc5[nH]nc(N)c45)ccc23)ccc1F` gave an activity vs control of 102% (enzyme activity, inhibitor; 0.1 µM).
`Cc1ccc(NC(=O)c2ccc(C)c(C(F)(F)F)c2)cc1C#Cc1nn(C2CCC(O)CC2)c2ncnc(N)c12` (stereo not drawn) gave a remaining signal of -1% (cell-free assay; 10 µM).
`COc1cc(/C=C/C(=O)CC(=O)/C=C/c2ccc(O)c(OC)c2)ccc1O` gave an activity vs control of 111% (enzyme activity, inhibitor; 1 µM).
For `CNC(=O)Nc1ccc2c(c1)CC[C@@]21OC(=O)N(CC(=O)N(Cc2ccc(F)cc2)[C@@H](C)C(F)(F)F)C1=O`, the remaining binding was 72% (cell-free assay, competition with immobilised ligand; 1 µM).
`CCOc1cc(-c2nncn2C)ccc1Nc1ncc2cc(C)nc(NCC(C)(C)C)c2n1` gave an inhibition of under 15% (enzyme activity, inhibitor, FRET; 1 µM).
